The text below walks through data of ChEMBL document CHEMBL1156665, “Potent inhibition of human phosphodiesterase-5 by icariin derivatives” (J Nat Prod, 2008).

Activity calls are given as the source filed them. The rule behind the calls is not given here.

Data set [1] concerns the target T1, cGMP-specific 3',5'-cyclic phosphodiesterase (Homo sapiens, UniProt O76074). Put plainly: Inhibition of human recombinant PDE5A1 expressed in COS7 cells at 10 uM. Type of data set: cell-based. To be noted: COS-7. In outline:
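Full-length human PDE5A1 cDNA expressed in COS-7 cells as the enzyme source. Activity measured by the Kincaid and Manganiello method with minor modifications. Individual compounds screened at a single 10 µM concentration; plant extracts at 50 µg/mL. Results are mean ± SD of at least two experiments in triplicate.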

Data set [2] addresses T1, cGMP-specific 3',5'-cyclic phosphodiesterase. Put plainly: Inhibition of human recombinant PDE5A1 expressed in COS7 cells. Type of data set: cell-based, COS-7.
For data set [3], the target named is T2, Cone cGMP-specific 3',5'-cyclic phosphodiesterase subunit alpha' (Homo sapiens, UniProt P51160). Put plainly: Inhibition of human PDE6C at 10 uM. As to conditions: in the assay text read “at 10-fold PDE5A1 IC50” for “at 10 uM”. In a few lines: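 Human PDE6C run under the same conditions as the PDE5A1 assay (Kincaid–Manganiello method, modified), at 0.5 U enzyme per sample. Compounds tested at a single concentration 10-fold above their PDE5A1 IC50. Mean ± SD of at least two experiments in triplicate.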

Data set [4] in a line: Inhibition of human platelet cAMP-specific phosphodiesterase. In outline: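 Platelets from healthy volunteers' blood, pelleted by centrifugation at 4 °C, resuspended in 10 mM Tris/HCl pH 7.4 and lysed by three freeze–thaw cycles. Lysate (64 µg protein/mL) incubated 5 min at 30 °C with 0.5 µM cAMP plus [3H]-cAMP in 30 mM Tris-HCl pH 7.4, 4 mM MgCl2. Product converted with nucleotidase and separated on DEAE-Sephadex. [3H]-adenosine counted by scintillation. Tested at 1–250 µM, IC50 from sigmoidal fit. Mean ± SD of three experiments in triplicate.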

Data set [5] is filed under the species Homo sapiens. The data set can be described thus: Selectivity ratio of IC50 for human PDE6C to IC50 for human PDE5A1. In a few lines:
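PDE6C IC50 divided by PDE5A1 IC50. PDE6C assayed as for PDE5A1 (modified Kincaid–Manganiello method, 0.5 U enzyme/sample). PDE5A1 was full-length human recombinant enzyme expressed in COS-7 cells. IC50s from sigmoidal curve fits. Mean ± SD of at least two experiments in triplicate.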

Data set [6] in a line: Cytotoxicity against human fibroblasts at 100 uM after 24 hrs by MTT assay. Type of data set: cell-based. As to conditions: fibroblast. In outline: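 Human skin fibroblasts exposed 24 h to 0.25–100 µM in DMEM-F12 with 10% heat-inactivated FBS, 1% penicillin, 1% L-glutamine. Medium then replaced with MTT 0.5 mg/mL in PBS, 3 h at 37 °C. Formazan extracted with 2-propanol/DMSO (9:1), 15 min at 37 °C, absorbance read at 560 nm.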

Data set [7] addresses T2, Cone cGMP-specific 3',5'-cyclic phosphodiesterase subunit alpha'. The data set can be described thus: Inhibition of human PDE6C.
The species named for data set [8] is Homo sapiens. The data set can be described thus: Selectivity ratio of IC50 for human cAMP-PDE to IC50 for human PDE5A1. In outline:
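cAMP-PDE IC50 divided by PDE5A1 IC50. cAMP-PDE from human platelet lysate (64 µg protein/mL) with 0.5 µM cAMP/[3H]-cAMP, 5 min at 30 °C, at 1–250 µM. PDE5A1 was recombinant human full-length enzyme expressed in COS-7 cells. IC50s from sigmoidal fits.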

T2 sequence (P51160 whole entry): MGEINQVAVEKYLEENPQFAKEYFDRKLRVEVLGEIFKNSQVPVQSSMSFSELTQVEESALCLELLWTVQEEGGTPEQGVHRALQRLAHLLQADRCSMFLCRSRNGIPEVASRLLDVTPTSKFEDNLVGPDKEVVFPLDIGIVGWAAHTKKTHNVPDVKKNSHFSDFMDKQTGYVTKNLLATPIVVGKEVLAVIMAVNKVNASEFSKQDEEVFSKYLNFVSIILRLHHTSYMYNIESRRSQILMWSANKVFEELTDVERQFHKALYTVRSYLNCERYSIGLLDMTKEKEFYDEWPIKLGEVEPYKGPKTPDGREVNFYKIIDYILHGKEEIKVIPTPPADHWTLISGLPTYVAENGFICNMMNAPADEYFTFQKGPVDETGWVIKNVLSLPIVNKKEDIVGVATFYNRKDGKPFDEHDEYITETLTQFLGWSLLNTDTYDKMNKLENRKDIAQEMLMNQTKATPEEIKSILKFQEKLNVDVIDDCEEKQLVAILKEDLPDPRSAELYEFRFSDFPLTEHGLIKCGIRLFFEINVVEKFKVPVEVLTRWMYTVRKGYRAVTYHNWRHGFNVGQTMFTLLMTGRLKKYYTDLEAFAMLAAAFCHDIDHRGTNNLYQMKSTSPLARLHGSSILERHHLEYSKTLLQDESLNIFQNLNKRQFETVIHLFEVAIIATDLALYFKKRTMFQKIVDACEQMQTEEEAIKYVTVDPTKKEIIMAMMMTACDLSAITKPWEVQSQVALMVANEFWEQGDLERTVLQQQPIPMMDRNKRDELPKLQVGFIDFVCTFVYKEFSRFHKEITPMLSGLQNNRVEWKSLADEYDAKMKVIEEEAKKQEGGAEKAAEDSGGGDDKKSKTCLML

What is called inhibition is the share of the control response that was lost under treatment. For `O=c1cc(-c2ccc(O)cc2)oc2cc(O)cc(O)c12`, the inhibition in data set [1] came to 12%.
Usually IC50 stands for the concentration that inhibits the measured activity by half. For `COc1ccc(-c2oc3c(CC=C(C)C)c(O[C@@H]4O[C@H](CO)[C@@H](O)[C@H](O)[C@H]4O)cc(O)c3c(=O)c2O[C@@H]2O[C@@H](C)[C@H](O)[C@@H](O)[C@H]2O)cc1` [ICARIIN], in data set [2], the IC50 amounted to 5.9 µM. This molecule showed an inhibition in data set [3] of 45%.
Take `COc1ccc(-c2oc3c(CC=C(C)C)c(O)cc(O)c3c(=O)c2O[C@@H]2O[C@H](C)[C@@H](O)[C@H](O)[C@@H]2O)cc1`: the result in data set [3] was inactive.
For the molecule `O=C1C[C@@H](c2ccc(O)cc2)Oc2cc(O)cc(O)c21`, the inhibition in data set [1] stood at 6%.
With `CC(C)=CCc1c(O)cc(O)c2c(=O)cc(-c3ccc(O)cc3)oc12`, the IC50 in data set [2] amounted to 1.29 µM.
As for `COc1ccc(-c2oc3c(CC=C(C)C)c(O)cc(O)c3c(=O)c2O[C@@H]2O[C@@H](C)[C@H](O)[C@@H](O)[C@H]2O)cc1` [ICARISIDE II], the half-inhibitory concentration (IC50) in data set [2] is 0.16 µM.
Still for that read-out and setting: the result for `CC(C)=CCc1c(O)cc(O)c2c1OC(c1ccc(O)cc1)CC2=O` (centres undefined) [SOPHORAFLAVANONE B] reads 16.2 µM; that for `CC(C)=CCc1c(O)cc(O)c2c(=O)c(O)c(-c3ccc(O)c(O)c3)oc12`, 0.7 µM.
On to `COc1ccc(-c2oc3c4c(cc(O)c3c(=O)c2O)OC(C)(C)CC4)cc1`, for which the IC50 in data set [2] came out at 45.5 µM. In addition, the result in data set [3] was inactive.
For the molecule `COc1ccc(-c2oc3c(CC=C(C)C)c(OCCO)cc(O)c3c(=O)c2O[C@@H]2O[C@H](C)[C@@H](O)[C@H](O)[C@@H]2O)cc1`, in data set [2], the IC50 turned out to be 0.36 µM. This molecule also gave an inhibition in data set [3] of 86%.
As for `COc1ccc(-c2oc3c(CC=C(C)C)c(O)cc(O)c3c(=O)c2O)cc1` [ICARITIN], the 50% inhibitory concentration (IC50) in data set [2] was 2.2 µM. Also, in data set [3], the result was inactive.
Take `CCCc1nn(C)c2c(=O)[nH]c(-c3cc(S(=O)(=O)N4CCN(C)CC4)ccc3OCC)nc12`: the IC50 in data set [4] is 27.5 µM.
Consider `O=c1c(O)c(-c2ccc(O)c(O)c2)oc2cc(O)cc(O)c12`, for which the inhibition in data set [1] is 23%.
As for `COc1ccc(-c2oc3c(CC=C(C)C)c(OCCO)cc(O)c3c(=O)c2OCCO)cc1`, the results for the IC50 in data set [2], in data set [7] and in data set [4] were 0.074 µM, 30.9 µM and 96.3 µM, respectively. Further, the values for the Ratio IC50 in the data set filed under Homo sapiens [5] and in the data set filed under Homo sapiens [8] were 418 and 1300, respectively. Moreover, the result in data set [3] was inactive. Moreover, in data set [6], the Activity result is given as “Non-toxic”.
